One molecule from ChEMBL document CHEMBL1134641, “Progress toward the development of a safe and effective agent for treating reentrant cardiac arrhythmias: synthesis and evaluation of ibutilide analogues with enhanced metabolic stability and diminished proarrhythmic potential” (2001) can be followed below.

Structures are written as SMILES.

For test [1], the system named is Canis familiaris. As to the kind of experiment: Blood pressure measured in canine 24-h Infarction model at a single intravenous dose of 2.4 uM/kg. Type of test: functional, Canis lupus familiaris. The essentials:
(§1)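 Male mongrel dogs (16-22 kg) with LAD permanently ligated in two stages; studied 24 h later. […] given IV in sequential doses to cumulative 0.24, 0.72, 2.4 µmol/kg. Saline controls (n=8) received vehicle, then a single IV 2.4 µmol/kg dose at the end. Measurements taken at baseline and 15 min after each dose. Means ± SEM, paired t-test, p ≤ 0.05.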

The test system of test [2] is Canis familiaris. Description: Ventricular effective refractory (VEPR) period measured in canine 24-h Infarction model at an cumulative intravenous dose of 2.4 uM/kg. It is filed as functional, Canis lupus familiaris, Heart. Summed up: (§2)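 Male mongrel dogs (16-22 kg) with LAD permanently ligated in two stages, studied 24 h after ligation. Compound given in saline (6.0 µmol/mL) as sequential intravenous doses to reach cumulative 0.24, 0.72 and 2.4 µmol/kg. VERP and other measurements taken at baseline and 15 min after each dose. Saline-dosed dogs served as controls. Results are means ± SEM, paired t-test, p ≤ 0.05.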

For test [3], the system named is Canis familiaris. As to the kind of experiment: Heart Rate measured in canine just after inducing atrial flutter (AFL) termination by the compound at a dose of 4.8 uM/kg. It is filed as functional, Canis lupus familiaris.
The subject of test [4] is Canis familiaris. As to the kind of experiment: Atrial MAPD90 measured in canine 24-h Infarction model at a single intravenous dose of 2.4 uM/kg. It is filed as functional, Canis lupus familiaris, Cardiac atrium. The essentials:
as §1

In test [5] the test system is Canis familiaris. Description: Heart Rate measured in canine just after inducing atrial flutter (AFL) termination by the compound at a dose of 12.0 uM/kg. Type of test: functional, Canis lupus familiaris.
Test [6] deals with Canis familiaris. Description: Heart rate measured in canine 24-h Infarction model at an cumulative intravenous dose of 0.24 uM/kg. Type of test: functional, Canis lupus familiaris. Summed up: as §1
For test [7], the species on record is Canis familiaris. Description: QT interval measured in canine just after inducing atrial flutter (AFL) termination by the compound. It is filed as functional, Canis lupus familiaris, Heart. The essentials:
(§3)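 Conscious, sling-restrained dogs with chronically implanted electrodes, studied after 2 weeks of recovery. Sustained AFL (>5 min) induced. Compound in saline given iv every 5 min to cumulative 0.024-12.0 µmol/kg. At AFL termination, HR, QT (paced cycle length 300 ms), AERP and VERP measured. Measurements then taken 3 min after each further dose. Significance p≤0.05 vs baseline.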

Test [8] deals with Canis familiaris. Description: Ventricular effective refractory period ([…]) measured in canine just after inducing atrial flutter (AFL) termination by the compound at a dose of 12.0 uM/kg. Type of test: functional, Canis lupus familiaris, Heart. The essentials:
(§4)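 Conscious dogs, loosely restrained in a sling, with exteriorized electrode leads, studied 2 weeks after instrumentation. AFL was induced and counted as sustained if it lasted 5 min. Compound in saline given intravenously every 5 min to cumulative 0.024-12.0 µmol/kg. VERP was measured at AFL termination and 3 min after each dose. Results are means ± SEM versus baseline, p ≤ 0.05.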

Test [9] has as its system Canis familiaris. As to the kind of experiment: Ventricular effective refractory period ([…]) measured in canine just after inducing atrial flutter (AFL) termination by the compound at a dose of 4.8 uM/kg. Type of test: functional, Canis lupus familiaris, Heart. Summed up: as §4
The test system of test [10] is Canis familiaris. As to the kind of experiment: Ventricular effective refractory period ([…]) measured in canine just after inducing atrial flutter (AFL) termination by the compound at a dose of 0.6 umol/kg. It is filed as functional, Canis lupus familiaris, Heart. Summed up: as §4
The subject of test [11] is Canis familiaris. As to the kind of experiment: Heart rate measured in canine 24-h Infarction model at a single intravenous dose of 2.4 uM/kg. It is filed as functional, Canis lupus familiaris. Summed up: as §1
Test [12] has as its system Canis familiaris. As to the kind of experiment: QT interval measured in canine just after inducing atrial flutter (AFL) termination by the compound at a dose of 9.6 uM/kg. Type of test: functional, Canis lupus familiaris, Heart. Summed up: as §3
Test [13] concerns Canis familiaris. Description: Ventricular MAPD90 measured in canine 24-h Infarction model at a single intravenous dose of 2.4 uM/kg. Type of test: functional, Canis lupus familiaris, Heart. The essentials:
(§5)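 Dogs 24 h after two-stage LAD ligation. Compound in saline given iv in sequential doses (cumulative 0.24, 0.72, 2.4 µmol/kg); saline controls then given a single 2.4 µmol/kg iv dose. HR, IVR, BP, QT, spontaneous arrhythmias/min, ERPs and MAPD90 measured at baseline and 15 min after each dose. Means ± SEM, paired t-test, p≤0.05.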

The subject of test [14] is Canis familiaris. Description: Number of canine in which ventricular fibrillation (VF) was observed in PES-induced arrhythmias at an cumulative intravenous dose of 0.24 uM/kg. Type of test: functional, Canis lupus familiaris, Cardiac ventricle. Summed up: (§6)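 Male mongrel dogs (16-22 kg) with LAD ligated in two stages, studied 24 h later. Programmed electrical stimulation at baseline and 15 min after each iv dose in saline (cumulative 0.24, 0.72, 2.4 µmol/kg). Saline controls then received a single 2.4 µmol/kg iv dose. Responses scored as NI (≤15 beats), NSVT (>15 beats, ends within 30 s), SVT (>30 s, needing pacing or cardioversion) or VF. A positive response was repeated.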

Test [15] deals with Canis familiaris. As to the kind of experiment: Number of canine in which nonsustained ventricular tachycardia (NSVT) was observed in PES-induced arrhythmias at an cumulative intravenous dose of 2.4 uM/kg. It is filed as functional, Canis lupus familiaris, Cardiac ventricle. Summed up:
as §6

The test system of test [16] is Canis familiaris. As to the kind of experiment: Ventricular MAPD90 measured in canine 24-h Infarction model at an cumulative intravenous dose of 0.72 uM/kg. Type of test: functional, Canis lupus familiaris, Heart. The essentials:
as §5

Test [17] concerns Canis familiaris. Description: Blood pressure measured in canine 24-h Infarction model at an cumulative intravenous dose of 2.4 uM/kg. It is filed as functional, Canis lupus familiaris. The essentials: as §1
Test [18] concerns Canis familiaris. As to the kind of experiment: Atrial effective refractory period (AEPR) measured in canine 24-h Infarction model at an cumulative intravenous dose of 2.4 uM/kg. Type of test: functional, Canis lupus familiaris, Cardiac atrium. The essentials:
as §1

The test system of test [19] is Canis familiaris. Description: Ventricular effective refractory (VEPR) period measured in canine 24-h Infarction model at an cumulative intravenous dose of 0.24 uM/kg. It is filed as functional, Canis lupus familiaris, Heart. The essentials:
as §2

Test [20] has as its system Canis familiaris. Description: Number of canine in which sustained ventricular tachycardia (SVT) was observed in PES-induced arrhythmias at an cumulative intravenous dose of 2.4 uM/kg. It is filed as functional, Canis lupus familiaris, Cardiac ventricle. Summed up:
as §6

For test [21], the system named is Canis familiaris. Description: Atrial effective refractory period (AERP) measured in canine just after inducing atrial flutter (AFL) termination by the compound at a dose of 4.8 uM/kg. Type of test: functional, Canis lupus familiaris, Heart.

Consider `CCN(CCCCCC(C)(C)F)CCC[C@H](O)c1ccc(NS(C)(=O)=O)cc1.O=C(O)/C=C/C(=O)O`, for which the BP in the test with Canis familiaris [1] is 111 mmHg; in the test on Canis familiaris [17], 119 mmHg. In addition, the VERP in the test with Canis familiaris [2] came out at 185 ms; in the test on Canis familiaris [8], 137 ms; with Canis familiaris [9], 142 ms; with Canis familiaris [10], 141 ms; in the test with Canis familiaris [19], 162 ms. For the same molecule, the HR in the test with Canis familiaris [3] turned out to be 118 beats min-1; with Canis familiaris [5], 122 beats min-1; with Canis familiaris [6], 155 beats min-1; in the test on Canis familiaris [11], 127 beats min-1. The “Atrial MAPD90” value with Canis familiaris [4] was 209 ms. In addition, the QT interval in the test filed under Canis familiaris [7] is reported as 202 ms; with Canis familiaris [12], 204 ms. In addition, the “Ventricular MAPD90” value is 201 ms in the test on Canis familiaris [13] and 170 ms in the test with Canis familiaris [16]. Further, the No. of canine in the test on Canis familiaris [14] is reported as 0; in the test on Canis familiaris [15], 1; in the test on Canis familiaris [20], 0. The values for the AERP in the test with Canis familiaris [18] and with Canis familiaris [21] were 194 ms and 166 ms, respectively.
